# Measured values: paper PMC10373466 (ACS Omega, 2023)
# Where “and” joins values, the source holds several entries; their conditions need not be identical. Equal entries are not always repeated.
# How the values were obtained:
# [1] = Total antioxidant capacity; settings: Trolox TAC value = 1.00
# [2] = In vitro neurotoxicity MTT assay; type: cell-based; settings: human, SH-SY5Y neuroblastoma cells
# [3] = molecular target: hBuChE (Homo sapiens, UniProt P06276); assay: In vitro BuChE inhibition assay; type: biochemical; settings: for IC50: BuChE IC50 ± SD, modified Ellman method
# [4] = Metal chelation assay, UV–vis spectroscopy; type: physicochemical; settings: compound 30 μM, ZnSO4 30 μM, ethanol
# How it was run: (§1)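 Test compound and metal salt (CuSO4, ZnSO4 or FeSO4) mixed in ethanol, both at 30 μM final, and incubated 30 min at room temperature. UV-vis spectra were recorded from 200 to 600 nm for the compound alone, the metal alone and the mixture. Spectra of metal alone and compound alone were subtracted from the mixture spectrum to give the difference spectrum attributed to complex formation.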
# [5] = molecular target: hAChE (Homo sapiens, UniProt P22303); assay: In vitro AChE inhibition assay; type: biochemical; settings: for IC50: in vitro AChE inhibition IC50 ± SD, Ellman method, n = 3
# [6] = molecular target: Aβ1–42 (Homo sapiens, UniProt P05067); assay: Self-induced Aβ1–42 aggregation inhibition; type: biochemical; settings: for IC50: Aβ1–42 aggregation inhibition IC50, self-induced aggregation; for inhibition at 10 µM: read-out: Aβ1–42 (% inhibition at 10 μM)
# [7] = Metal chelation assay, UV–vis spectroscopy; type: physicochemical; settings: compound 30 μM, FeSO4 30 μM, ethanol
# How it was run: as §1
# [8] = molecular target: T1, hMAO-B (Homo sapiens, UniProt P27338); assay: biochemical; type: biochemical
# T1 sequence (P27338 1-520): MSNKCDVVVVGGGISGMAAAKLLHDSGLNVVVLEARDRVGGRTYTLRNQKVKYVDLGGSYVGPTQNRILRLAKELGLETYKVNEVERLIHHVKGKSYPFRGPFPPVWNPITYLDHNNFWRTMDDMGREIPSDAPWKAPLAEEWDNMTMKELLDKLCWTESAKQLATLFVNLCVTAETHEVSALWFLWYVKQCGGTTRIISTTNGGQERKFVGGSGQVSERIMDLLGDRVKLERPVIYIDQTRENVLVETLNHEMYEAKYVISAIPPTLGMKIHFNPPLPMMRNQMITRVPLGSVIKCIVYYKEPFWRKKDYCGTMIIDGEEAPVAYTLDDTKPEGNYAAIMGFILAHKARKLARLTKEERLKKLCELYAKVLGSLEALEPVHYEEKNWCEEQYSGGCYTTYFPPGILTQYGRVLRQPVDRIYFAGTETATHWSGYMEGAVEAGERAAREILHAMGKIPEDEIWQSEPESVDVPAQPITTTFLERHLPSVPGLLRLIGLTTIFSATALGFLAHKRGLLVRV
# [9] = molecular target: BACE-1 (Homo sapiens, UniProt P56817); assay: β-Secretase inhibition assay; type: biochemical; settings: BACE-1 IC50 ± SD
# [10] = In vitro hepatotoxicity MTT assay; settings: human
# [11] = tested on: HepG2 cell line; assay: In vitro hepatotoxicity MTT assay; settings: ratio of hepatotoxicity IC50 to AChE IC50
# [12] = Metal chelation assay, UV–vis spectroscopy; type: physicochemical; settings: compound 30 μM, CuSO4 30 μM, ethanol
# How it was run: as §1
# Chain of hBuChE (P06276 29-602): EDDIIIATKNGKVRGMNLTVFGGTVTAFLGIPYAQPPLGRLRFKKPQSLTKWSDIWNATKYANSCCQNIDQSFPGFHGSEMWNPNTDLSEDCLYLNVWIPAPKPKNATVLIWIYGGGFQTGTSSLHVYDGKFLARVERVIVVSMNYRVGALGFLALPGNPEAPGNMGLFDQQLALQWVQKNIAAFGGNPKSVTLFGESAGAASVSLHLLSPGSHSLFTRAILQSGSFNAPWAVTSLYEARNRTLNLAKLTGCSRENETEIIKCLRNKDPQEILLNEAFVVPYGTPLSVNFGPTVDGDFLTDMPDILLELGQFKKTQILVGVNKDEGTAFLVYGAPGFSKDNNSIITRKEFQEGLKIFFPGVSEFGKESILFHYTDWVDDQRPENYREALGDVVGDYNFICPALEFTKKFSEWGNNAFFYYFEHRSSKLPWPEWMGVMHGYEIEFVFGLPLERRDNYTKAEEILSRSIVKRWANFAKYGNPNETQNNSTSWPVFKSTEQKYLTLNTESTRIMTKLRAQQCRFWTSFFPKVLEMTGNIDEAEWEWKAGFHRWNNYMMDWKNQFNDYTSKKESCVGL
# Chain of Aβ1–42 (P05067 672-713): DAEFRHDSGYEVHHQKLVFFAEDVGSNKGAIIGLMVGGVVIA
# Chain of BACE-1 (P56817 46-501): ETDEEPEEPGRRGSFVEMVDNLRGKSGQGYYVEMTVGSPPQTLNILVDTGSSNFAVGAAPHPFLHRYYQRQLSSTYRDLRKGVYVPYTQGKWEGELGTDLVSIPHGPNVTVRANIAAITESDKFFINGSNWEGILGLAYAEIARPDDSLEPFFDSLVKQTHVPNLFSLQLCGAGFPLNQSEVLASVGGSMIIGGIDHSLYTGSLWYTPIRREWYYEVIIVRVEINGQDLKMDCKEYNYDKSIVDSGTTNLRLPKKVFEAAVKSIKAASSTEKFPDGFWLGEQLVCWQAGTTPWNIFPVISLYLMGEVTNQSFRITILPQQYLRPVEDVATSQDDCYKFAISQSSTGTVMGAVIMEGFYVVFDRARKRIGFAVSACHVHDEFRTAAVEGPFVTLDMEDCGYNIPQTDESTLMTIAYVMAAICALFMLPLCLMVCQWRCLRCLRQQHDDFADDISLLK
# Chain of hAChE (P22303 32-614): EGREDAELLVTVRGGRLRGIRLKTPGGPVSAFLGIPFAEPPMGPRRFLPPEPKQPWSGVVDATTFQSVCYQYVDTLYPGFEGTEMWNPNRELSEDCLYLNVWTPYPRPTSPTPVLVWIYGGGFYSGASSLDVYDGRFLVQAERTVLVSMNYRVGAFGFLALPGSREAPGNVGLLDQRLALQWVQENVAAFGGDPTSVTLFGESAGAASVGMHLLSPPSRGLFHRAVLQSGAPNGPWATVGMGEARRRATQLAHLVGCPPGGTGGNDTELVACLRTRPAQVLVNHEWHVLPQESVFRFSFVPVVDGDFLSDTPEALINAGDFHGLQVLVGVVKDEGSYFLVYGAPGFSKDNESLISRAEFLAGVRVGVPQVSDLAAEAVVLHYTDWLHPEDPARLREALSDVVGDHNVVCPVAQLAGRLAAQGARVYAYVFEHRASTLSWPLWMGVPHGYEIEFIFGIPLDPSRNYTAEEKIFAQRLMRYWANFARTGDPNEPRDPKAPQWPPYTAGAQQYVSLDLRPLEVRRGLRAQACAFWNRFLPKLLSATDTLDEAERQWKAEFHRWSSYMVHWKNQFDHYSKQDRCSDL
SMILES,total antioxidant capacity (Trolox equivalent) [1],IC50 [2] [µM],BuChE SI (selectivity index) = IC50 of AChE/IC50 of BuChE [3],IC50 [3],UV–vis spectral change on addition of ZnSO4 (metal chelation) [4],AChE SI (selectivity index) = IC50 of BuChE/IC50 of AChE [5],IC50 [5] [µM],IC50 [6] [µM],inhibition at 10 µM [6] [%],UV–vis spectral change on addition of FeSO4 (metal chelation) [7],IC50 [8] [µM],IC50 [9] [µM],IC50 at 24 h [10] [µM],safety index ratio (SI) [11],UV–vis spectral change on addition of CuSO4 (metal chelation) [12],fold more active than rivastigmine (BuChE inhibition) [3] [fold],times better than iproniazid (MAO-B inhibition) [8] [times],times more active than curcumin (Aβ aggregation inhibition) [6] [fold]
"Nc1c2c(nc3c1C(c1cccc([N+](=O)[O-])c1)c1ccc(OS(=O)(=O)c4ccc(F)cc4)cc1O3)CCCC2 (centres unmarked) [4c, 11-Amino-12-(3-nitrophenyl)-7,9,10,12-tetrahydro-8H-chromeno[2,3-b]quinolin-3-yl-4-fluorobenzenesulfonate]",0.80 ± 0.032 μmol of Trolox equivalent/μmol tested compound,27.9 ± 1.24,0.90,0.69 ± 0.041 µM,extraordinary hyperchromic shifts,1.11,0.62 ± 0.03,4.28 ± 0.17,47,extraordinary hyperchromic shifts,8.04 ± 0.27,2.68 ± 0.123,78.3 ± 3.6,125.26,extraordinary hyperchromic shifts,,,
"COc1ccc(S(=O)(=O)Oc2ccc3c(c2)Oc2nc4c(c(N)c2C3c2cccc(OC)c2)CCCC4)cc1 (centres unmarked) [4g, 11-Amino-12-(3-methoxyphenyl)-7,9,10,12-tetrahydro-8H-chromeno[2,3-b]quinolin-3-yl-4-methoxybenzenesulfonate]",,86 ± 3.81,0.85,0.35 ± 0.021 µM,slight hypochromic shift,1.18,0.3 ± 0.01,11.7 ± 0.45,43,hyperchromic shifts,12.7 ± 0.43,1.46 ± 0.068,126 ± 5.3,417.88,hyperchromic shifts,,,
"Cc1ccc(S(=O)(=O)Oc2ccc3c(c2)Oc2nc4c(c(N)c2C3c2ccc(Cl)c(Cl)c2)CCCC4)cc1 (centres unmarked) [4n, 11-Amino-12-(3,4-dichlorophenyl)-7,9,10,12-tetrahydro-8H-chromeno[2,3-b]quinolin-3-yl-4-methylbenzenesulfonate]",0.66 ± 0.026 μmol of Trolox equivalent/μmol tested compound,91.7 ± 4.06,2.59,0.18 ± 0.011 µM,remarkable hyperchromic effect,0.38,0.47 ± 0.02,17.4 ± 0.68,40,remarkable hyperchromic effect,3.73 ± 0.13,0.25 ± 0.011,67.4 ± 3.3,141.53,remarkable hyperchromic effect,~4,~2,
"Nc1c2c(nc3c1C(c1cccc([N+](=O)[O-])c1)c1ccc(OCC(=O)c4ccc(Cl)cc4)cc1O3)CCCC2 (centres unmarked) [5c, 2-[11-Amino-12-(3-nitrophenyl)-7,9,10,12-tetrahydro-8H-chromeno[2,3-b]quinolin-3-yl]oxy-1-(4-chlorophenyl)ethan-1-one]",0.88 ± 0.034 μmol of Trolox equivalent/μmol tested compound,36.3 ± 1.43,5.37,0.082 µM and 0.08 µM,slight hyperchromic effect,0.19,0.44 ± 0.02,2.85 ± 0.11,59,noteworthy hyperchromic effect,5.15 ± 0.17,0.38 ± 0.017,188 ± 6.9,427.73,noteworthy hyperchromic effect,10,,
"Nc1c2c(nc3c1C(c1ccc(Cl)c(Cl)c1)c1ccc(OCC(=O)c4ccc(Cl)cc4)cc1O3)CCCC2 (centres unmarked) [5d, 2-[11-Amino-12-(3,4-dichlorophenyl)-7,9,10,12-tetrahydro-8H-chromeno[2,3-b]quinolin-3-yl]oxy-1-(4-chlorophenyl)ethan-1-one]",,71.1 ± 2.8,1.69,0.14 ± 0.009 µM,slight hyperchromic shift,0.59,0.25 ± 0.01,0.74 ± 0.03,76,noticeable optical shift,2.42 ± 0.08,0.44 ± 0.021,154 ± 6.2,611.51,slight hyperchromic shift,5,~3,8
"Nc1c2c(nc3c1C(c1ccc(Cl)c(Cl)c1)c1ccc(OCC(=O)c4ccccc4)cc1O3)CCCC2 (centres unmarked) [5i, 2-[11-Amino-12-(3,4-dichlorophenyl)-7,9,10,12-tetrahydro-8H-chromeno[2,3-b]quinolin-3-yl]oxy-1-phenylethan-1-one]",,17.2 ± 0.76,2.12,0.26 ± 0.016 µM,without remarkable shifts,0.47,0.56 ± 0.03,1.41 ± 0.05,68,hyperchromic effect,1.62 ± 0.05,2.12 ± 0.098,113 ± 5.1,200.53,without remarkable shifts,~4,~4,
